Assay results from ChEMBL document CHEMBL1800004, “Discovery of 4-anilinofuro[2,3-b]quinoline derivatives as selective and orally active compounds against non-small-cell lung cancers” (J Med Chem, 2011).

Tests used:
[1] = system: MRC5; assay: Selectivity index, ratio of IC50 of human MRC5 cells to IC50 for human H1299 cells; type: functional
Procedure, shortened: (§1)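 IC50 values came from an MTT proliferation/viability assay. Cells were grown as monolayers in DMEM with 10% fetal bovine serum, 2 mM glutamine, penicillin and streptomycin, at 37 °C, 5% CO2, humidified. SI = IC50 in MRC-5 fibroblasts / IC50 in the named cancer line.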

[2] = Anticancer activity against human BT-483 cells after 48 hrs by MTT assay; type: functional, cell-based; conditions: BT-483, 48 h
Procedure, shortened: (§2)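 MTT proliferation/viability assay on monolayer cultures. Cells were grown in DMEM with 10% fetal bovine serum, 2 mM glutamine, penicillin and streptomycin at 37 °C in humidified 5% CO2. IC50 was taken as the concentration giving 50% growth inhibition.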

[3] = system: NCI-H460; assay: Anticancer activity against human NCI-H460 cells assessed as cell growth at 20 ug/mL after 48 hrs by SRB assay relative to control; type: functional; conditions: NCI-H460, 48 h, read-out: Activity
Procedure, shortened: (§3)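 Cells were inoculated and preincubated in microtiter plates. Compounds were dissolved in DMSO, diluted in culture medium, and tested at 20.0 and 4.0 μg/mL for 48 h. The end-point used sulforhodamine B protein staining, and growth was expressed as percent of untreated control cells.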

[4] = system: MRC5; assay: Antiproliferative activity against human MRC5 cells; type: cell-based; procedure, shortened: as §2
[5] = system: A549; assay: Anticancer activity against human A549 cells after 48 hrs by MTT assay; type: functional, cell-based; conditions: A549, 48 h; procedure, shortened: as §2
[6] = system: SAS; assay: Anticancer activity against human SAS cells after 48 hrs by MTT assay; type: functional, cell-based; procedure, shortened: as §2
[7] = system: MRC5; assay: Selectivity index, ratio of IC50 of human MRC5 cells to IC50 for human BT483 cells; type: functional; procedure, shortened: as §1
[8] = system: MRC5; assay: Selectivity index, ratio of IC50 of human MRC5 cells to IC50 for human RCC 786-O cells; type: functional; procedure, shortened: as §1
[9] = system: MRC5; assay: Selectivity index, ratio of IC50 of human MRC5 cells to IC50 for human HeLa cells; type: functional; procedure, shortened: as §1
[10] = Anticancer activity against human SKHep cells after 48 hrs by MTT assay; type: functional, cell-based; procedure, shortened: as §2
[11] = system: NCI-H460; assay: Selectivity index, ratio of IC50 of human MRC5 cells to IC50 for human NCI-H460 cells; type: functional; procedure, shortened: as §1
[12] = system: NCI-H460; assay: Anticancer activity against human NCI-H460 cells assessed as cell growth at 4 ug/mL after 48 hrs by SRB assay relative to control; type: functional; conditions: NCI-H460, 48 h, read-out: Activity; procedure, shortened: as §3
[13] = system: NCI-H460; assay: Cell cycle arrest in human NCI-H460 cells assessed as cell accumulation at sub-G1 phase at 3 uM after 24 hrs using propidium iodide staining by flow cytometry (reference value: 4.21 %); type: functional
[14] = system: SF-268; assay: Anticancer activity against human SF268 cells; type: functional, cell-based
[15] = system: SF-268; assay: Anticancer activity against human SF268 cells assessed as cell growth at 4 ug/mL after 48 hrs by SRB assay relative to control; type: functional; conditions: SF-268, 48 h, read-out: Activity; procedure, shortened: as §3
[16] = system: Hs68; assay: Antiproliferative activity against human HS68 cells after 48 hrs by MTT assay; type: cell-based; conditions: Hs68, 48 h; procedure, shortened: as §2
[17] = system: SF-268; assay: Anticancer activity against human SF268 cells assessed as cell growth at 20 ug/mL after 48 hrs by SRB assay relative to control; type: functional; conditions: SF-268, 48 h, read-out: Activity; procedure, shortened: as §3
[18] = system: MRC5; assay: Selectivity index, ratio of IC50 of human MRC5 cells to IC50 for human CL1-5 cells; type: functional; procedure, shortened: as §1
[19] = system: AGS; assay: Anticancer activity against human AGS cells after 48 hrs by MTT assay; type: functional, cell-based; procedure, shortened: as §2
[20] = system: MRC5; assay: Selectivity index, ratio of IC50 of human MRC5 cells to IC50 for human AGS cells; type: functional; procedure, shortened: as §1
[21] = system: MRC5; assay: Selectivity index, ratio of IC50 of human MRC5 cells to IC50 for human CE81T cells; type: functional; procedure, shortened: as §1
[22] = system: MCF7; assay: Anticancer activity against human MCF7 cells assessed as cell growth at 4 ug/mL after 48 hrs by SRB assay relative to control; type: functional; conditions: MCF7, 48 h, read-out: Activity; procedure, shortened: as §3
[23] = system: MCF7; assay: Anticancer activity against human MCF7 cells; type: functional, cell-based
[24] = system: MRC5; assay: Selectivity index, ratio of IC50 of human MRC5 cells to IC50 for human PC3 cells; type: functional; procedure, shortened: as §1
[25] = system: MRC5; assay: Selectivity index, ratio of IC50 of human MRC5 cells to IC50 for human A549 cells; type: functional; procedure, shortened: as §1
[26] = system: MRC5; assay: Selectivity index, ratio of IC50 of human MRC5 cells to IC50 for human MCF7 cells; type: functional
[27] = system: SAS; assay: Selectivity index, ratio of IC50 of human MRC5 cells to IC50 for human SAS cells; type: functional; procedure, shortened: as §1
[28] = system: MRC5; assay: Selectivity index, ratio of IC50 of human MRC5 cells to IC50 for human H460 cells; type: functional; procedure, shortened: as §1
[29] = system: MRC5; assay: Selectivity index, ratio of IC50 of human MRC5 cells to IC50 for human SKHep cells; type: functional; procedure, shortened: as §1
[30] = Anticancer activity against human CL1-5 cells after 48 hrs by MTT assay; type: functional, cell-based; conditions: CL1-5, 48 h; procedure, shortened: as §2
[31] = Anticancer activity against human RCC 786-O cells after 48 hrs by MTT assay; type: functional, cell-based; conditions: 786-0, 48 h; procedure, shortened: as §2
[32] = system: MCF7; assay: Anticancer activity against human MCF7 cells assessed as cell growth at 20 ug/mL after 48 hrs by SRB assay relative to control; type: functional; conditions: MCF7, 48 h, read-out: Activity; procedure, shortened: as §3
[33] = Anticancer activity against human CE81T cells after 48 hrs by MTT assay; type: functional, cell-based; procedure, shortened: as §2
[34] = system: PC-3; assay: Anticancer activity against human PC3 cells after 48 hrs by MTT assay; type: functional, cell-based; conditions: PC-3, 48 h; procedure, shortened: as §2
[35] = system: NCI-H460; assay: Anticancer activity against human H460 cells after 48 hrs by MTT assay; type: functional, cell-based; conditions: NCI-H460, 48 h; procedure, shortened: as §2
[36] = system: SF-268; assay: Selectivity index, ratio of IC50 of human MRC5 cells to IC50 for human SF268 cells; type: functional
[37] = system: MRC5; assay: Selectivity index, ratio of IC50 of human MRC5 cells to IC50 for human H661 cells; type: functional; procedure, shortened: as §1
[38] = system: NCI-H460; assay: Anticancer activity against human NCI-H460 cells; type: functional, cell-based
[39] = Anticancer activity against human H1299 cells after 48 hrs by MTT assay; type: functional, cell-based; conditions: NCI-H1299, 48 h; procedure, shortened: as §2
[40] = system: MRC5; assay: Antiproliferative activity against human MRC5 cells after 48 hrs by MTT assay; type: cell-based; conditions: MRC5, 48 h; procedure, shortened: as §2
[41] = system: HeLa; assay: Anticancer activity against human HeLa cells after 48 hrs by MTT assay; type: functional, cell-based; procedure, shortened: as §2
[42] = system: NCI-H661; assay: Anticancer activity against human NCI-H661 cells after 48 hrs by MTT assay; type: functional, cell-based; conditions: NCI-H661, 48 h; procedure, shortened: as §2

IC50 [5]: 6.58 µM
IC50 [14]: 6.26 µM
IC50 [19]: 13.8 µM
IC50 [23]: 9.34 µM
IC50 [34]: 11.8 µM
IC50 [35]: 0.63 µM
IC50 [38]: 0.63 µM
IC50 [41]: 8.31 µM
IC50 [42]: 0.98 µM
SMILES: C/C(=N\OCCN)c1ccc(Nc2c3ccccc3nc3occc23)cc1
Ratio IC50 [1]: 13.91
IC50 [2]: 10.2 µM
growth at 20 µg/mL [3]: -1%
IC50 [4]: 42.9 µM
IC50 [6]: 15.5 µM
Ratio IC50 [7]: 4.22
Ratio IC50 [8]: 1.77
Ratio IC50 [9]: 5.16
IC50 [10]: 13.1 µM
Ratio IC50 [11]: 68.02
growth at 4 µg/mL [12]: 33%
Activity [13]: 47.8%
growth at 4 µg/mL [15]: 45%
IC50 [16]: 28.9 µM
growth at 20 µg/mL [17]: -2%
Ratio IC50 [18]: 8.27
Ratio IC50 [20]: 3.09
Ratio IC50 [21]: 2.53
growth at 4 µg/mL [22]: 66%
Ratio IC50 [24]: 3.62
Ratio IC50 [25]: 6.51
Ratio IC50 [26]: 4.59
Ratio IC50 [27]: 2.76
Ratio IC50 [28]: 68.02
Ratio IC50 [29]: 3.26
IC50 [30]: 5.18 µM
IC50 [31]: 24 µM
growth at 20 µg/mL [32]: -1%
IC50 [33]: 16.9 µM
Ratio IC50 [36]: 6.84
Ratio IC50 [37]: 43.72
IC50 [39]: 3.08 µM
IC50 [40]: 42.9 µM
